M5 antag: human M5 muscarinic receptor antagonists, primary screen, CHO cells, Fluo-8 calcium fluorescence; 0.59% of 360,000 active; CHO-hM5 cells, ACh EC80; inhibition, % at 3 µM; Muscarinic acetylcholine receptor M5 (Homo sapiens), P08912; AID 624040, 2012;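 active = inhibition above a per-plate cutoff, the mean of that plate's test compounds plus 3 SD, cut at about 27% in these data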;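 also: 0% = acetylcholine EC80 with DMSO and 100% = DMSO without agonist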
CHRM4 antagonist: human M4 muscarinic receptor antagonists, primary screen, CHO cells, Fluo-8 calcium fluorescence; Muscarinic acetylcholine receptor M4 (Homo sapiens), P08173; CHO-hM4 cells, ACh EC80; inhibition, % at 3 µM; 0.73% of 360,000 active;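 active = inhibition above its plate's cutoff, the mean inhibition of sample wells plus 3 SD, cut at about 27% in these data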;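 also: 0% = acetylcholine EC80 with DMSO and 100% = DMSO without agonist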
Target sequence (P08173 whole entry, looked up): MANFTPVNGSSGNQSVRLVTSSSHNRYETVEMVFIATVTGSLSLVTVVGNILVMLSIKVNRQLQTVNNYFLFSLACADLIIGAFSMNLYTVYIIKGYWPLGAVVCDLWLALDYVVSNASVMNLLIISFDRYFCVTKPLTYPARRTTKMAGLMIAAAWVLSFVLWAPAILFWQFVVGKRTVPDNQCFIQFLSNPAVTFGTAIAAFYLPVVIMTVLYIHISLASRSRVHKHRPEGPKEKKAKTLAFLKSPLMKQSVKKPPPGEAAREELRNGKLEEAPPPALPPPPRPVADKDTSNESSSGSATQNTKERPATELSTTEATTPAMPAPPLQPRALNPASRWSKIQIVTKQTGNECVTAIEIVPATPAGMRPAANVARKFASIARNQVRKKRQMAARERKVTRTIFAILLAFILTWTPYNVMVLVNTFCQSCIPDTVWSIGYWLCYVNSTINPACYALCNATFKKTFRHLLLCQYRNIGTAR
M5 ag: human M5 muscarinic receptor agonists, primary screen, CHO-K1 cells, Fluo-8 calcium fluorescence. Muscarinic acetylcholine receptor M5 (Homo sapiens), P08912. activation, % at 3 µM. CHO-K1 hM5 cells; 0% DMSO wells, 100% maximal acetylcholine response. 0.19% of 360,000 active;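 active = activation above the run's mean over test compounds plus 3 SD, cut at about 23% in these data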;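 also: signal is peak over basal fluorescence ratio across the kinetic read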
M4 ag: human M4 muscarinic receptor agonists, primary screen, CHO-K1 cells, Fluo-8 calcium fluorescence. Muscarinic acetylcholine receptor M4 (Homo sapiens), P08173. CHO-K1 hM4/Gqi5; vehicle 0%, full acetylcholine response 100%. activation, % at 3 µM. 0.14% of 360,000 active. AID 624127, 2012;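 active = activation above the run mean over all test wells plus 3 SD, cut at about 32% in these data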;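 also: peak over basal fluorescence ratio per well then scaled between controls; 0% = DMSO wells and 100% = acetylcholine at EC100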
CHRM4 PAM: human M4 muscarinic receptor positive allosteric modulators, primary screen, CHO-K1 cells, Fluo-8 calcium fluorescence | CHO-K1 hM4/Gqi5, ACh EC20; 0% = ACh EC20, 100% = maximal ACh | Muscarinic acetylcholine receptor M4 (Homo sapiens), P08173 | activation, % at 3 µM | 0.4% of 360,000 active;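 active = activation above its plate's cutoff, the mean activation of sample wells plus 3 SD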
M5 PAM: human M5 muscarinic receptor positive allosteric modulators, primary screen, CHO-K1 cells, Fluo-8 calcium fluorescence. Muscarinic acetylcholine receptor M5 (Homo sapiens), P08912. CHO-K1 hM5, ACh EC20 PAM; 0% = ACh EC20, 100% = ACh EC100. activation, % at 3 µM. 0.3% of 360,000 active. AID 624038, 2012;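 active = activation above the run cutoff, the mean activation of all test compounds plus 3 SD, cut at about 18% in these data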
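System – CHO-K1 hM5 cells · Compound – 3 µM, single dose · Incubation – compound preincubation 140 s before EC20 acetylcholine addition · Technique – Fluo-8 calcium fluorescence · Measure – Max/basal fluorescence ratio as % of EC20–EC100 ACh window · Benchmarks – low control EC20 acetylcholine (0%), high control EC100 acetylcholine (100%) · Replication – singlicate, one well per test compound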
The depositor's hits bear a star. This is a sample that favours compounds with a hit; in the whole collection about 1.9% have one here.

SMILES	M5 antag	CHRM4 antagonist	M5 ag	M4 ag	CHRM4 PAM	M5 PAM
Nc1ncnc2c1ncn2[C@H]1C[C@H](O)[C@@H](COP(=O)(O)O)O1	-1.3	30.4*	0.5	1.3	-2.2	1.3
O=c1[nH]c(C2CCN(S(=O)(=O)c3ccccc3)CC2)nc2c1nnn2Cc1ccccc1	-4.8	67.0*	-1.2	1.9	-27.2	3.2
CN(/N=C/c1ccc(-c2ccc([N+](=O)[O-])cc2)o1)c1ccccc1	25.0	10.0	33.6*	16.2	-10.4	-3.7
O=S(=O)(Nc1ccc(S(=O)(=O)N2CCCC2)cc1)c1ccc(F)cc1	-3.6	-0.9	-2.0	2.3	3.4	7.7
Cc1ccc(C)c(S(=O)(=O)N2CCC(c3nc4c(nnn4Cc4ccc(F)cc4)c(=O)[nH]3)CC2)c1	3.6	49.0*	-2.6	-0.4	-21.7	0.7
CCOc1ccc(NS(=O)(=O)c2ccc(C(=O)NCC(c3ccco3)N3CCCC3)cc2)cc1 (stereo not given)	6.5	-15.2	12.3	34.0*	-0.8	4.7
Cc1ccc(OCCC(=O)OCC(=O)c2c(N)n(CC(C)C)c(=O)n(C)c2=O)cc1	16.0	0.3	2.7	15.6	-9.7	-27.8
O=C(CSc1nc(O)cc(=O)[nH]1)N1CCOCC1	8.4	-7.6	-2.0	-0.6	-0.7	0.8
CCCCNc1c(-c2ccc(OC)c(SC3CCCCC3)c2)nc2ccc(C)cn12	39.7*	78.3*	-2.3	15.5	-10.3	-35.1
COc1ccc(NC(=O)C[C@H]2C(=O)N(CCc3ccccc3)C[C@@H]2Cc2ccccc2)cc1	0.8	-3.1	0.4	2.8	4.7	-1.3
COCCN(CC(=O)NC1CCCCC1)C(=O)/C=C/C(=O)c1ccc(OC)cc1O	12.5	18.0	3.5	2.3	-4.9	9.8
CC[C@]12c3[nH]c4ccccc4c3CCN1C(=O)C(CC(=O)NCC13CC4CC(CC(C4)C1)C3)C[C@@H]2C(=O)N1CCN(C(=O)c2ccco2)CC1 (stereo not given in full)	13.4	32.5*	-0.1	5.9	-16.6	-2.3
Cc1ccc(CNC(=O)c2cccc3c2C(=O)c2ccc(N4CCCCC4)cc2S3(=O)=O)cc1	31.8*	14.3	60.5*	99.3*	-16.8	-36.1
Cn1c(-c2ccc3c(c2)OCO3)cnc1NCc1ccccc1Cl	21.6	50.4*	-9.6	0.7	-26.2	-15.0
CCNC(=S)NC1CC2CCC(C1)N2Cc1ccccc1 (stereo not given)	11.3	5.5	-5.9	0.4	-6.6	-7.5
COc1ccc([C@H]2CC(=O)C=C(c3ccc(OC(F)(F)F)cc3)C2)cc1	11.2	-3.7	0.3	0.2	9.1	-9.7
Cc1oc(S(=O)(=O)N2CCCCC2)cc1NC(=O)Nc1ccccc1	12.2	-8.1	2.8	14.3	-18.7	-6.7
CCN1/C(=C/c2cc[n+](CCCS(=O)(=O)[O-])c3ccccc23)Sc2ccccc21	-0.4	2.2	-0.5	0.4	1.3	5.5
O=S(=O)(c1ccc(NC(=S)Nc2ccccc2)cc1)N1CCOCC1	-1.2	-11.9	-3.1	1.3	29.1*	24.4*
O=C(Nc1ccc(C(O)c2ccccc2)cc1)[C@H]1C[C@H](O)[C@@H](CO)O1 (stereo not given in full)	-3.3	3.0	0.7	0.6	6.3	-1.1
Fc1ccc(COc2ccc(Cl)cc2/C=N/Nc2nc(N3CCCC3)nc(N3CCCC3)n2)cc1	17.1	-0.7	1.7	34.1*	-15.4	-9.3
COC(=O)C1=CN(Cc2cccs2)C=C(C(=O)OC)C1c1cccc(Cl)c1	9.5	7.6	-10.1	-1.2	-6.7	-21.0
Cc1cc2c(cc1C)-c1nnnn1C(N1CCC(Cc3ccccc3)CC1)C(=O)N2 (stereo not given)	24.0	20.7	0.0	9.5	-4.6	-9.3
O=C(c1ccc(Br)o1)N1CCN(C23CC4CC(CC(C4)C2)C3)CC1	8.6	30.8*	-8.3	2.3	-14.8	-7.5
CC1OC(CC(=O)O)CC2=C1C(=O)c1c(O)cccc1C2=O (stereo not given)	49.2*	35.8*	22.7	5.8	7.5	-0.5

From PubChem
